Most compounds without a hit are left out; they make up all but 2.9% or so of the library.
ABHD5 PLIN5 PPI – inhibitors of human ABHD5-perilipin-5 interaction | hit rate 0.78% among 360,000 | Split G. princeps luciferase complementation, luminescence, 4 h | inhibition, % at 4 µM | Q00G26+Q8WTS1;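 active = inhibition above the mean inhibition across every tested compound plus 3 SD, cut at about 22% in these data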
HCV core dimer – HCV core protein dimerization inhibition. TR-FRET GST/Flag-core106 dimerization, 1536-well. inhibition, % at 5 µM. hit rate 0.33% among 300,000. AID 1899;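 active = inhibition above the mean of all tested compounds plus 3 SD, set per screening campaign, cut at about 45% in these data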
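Assay system: Tagged HCV core106 pair (GST and Flag) | Buffer or medium: KF-containing HEPES buffer, pH 7.45, DTT, CHAPS, BSA | Also added: Eu donor and XL665 acceptor anti-tag antibodies | Dosing: One concentration, 5 µM, in 0.5% DMSO | Timing: 4 h at 22.5 °C | Technique: TR-FRET 671 and 617 nm emission | Repeats: Singlicate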
APOBEC3G inh – APOBEC3G (human) deaminase inhibition; Q9HC16; recombinant A3G, ssDNA deamination FAM/TAMRA fluorescence; inhibition, % at 20 µM; hit rate 0.28% among 330,000;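 active = inhibition of at least 40% at 20 µM, with no more than 30% in the related APOBEC3A deaminase screen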
Target sequence (Q9HC16 whole entry, looked up): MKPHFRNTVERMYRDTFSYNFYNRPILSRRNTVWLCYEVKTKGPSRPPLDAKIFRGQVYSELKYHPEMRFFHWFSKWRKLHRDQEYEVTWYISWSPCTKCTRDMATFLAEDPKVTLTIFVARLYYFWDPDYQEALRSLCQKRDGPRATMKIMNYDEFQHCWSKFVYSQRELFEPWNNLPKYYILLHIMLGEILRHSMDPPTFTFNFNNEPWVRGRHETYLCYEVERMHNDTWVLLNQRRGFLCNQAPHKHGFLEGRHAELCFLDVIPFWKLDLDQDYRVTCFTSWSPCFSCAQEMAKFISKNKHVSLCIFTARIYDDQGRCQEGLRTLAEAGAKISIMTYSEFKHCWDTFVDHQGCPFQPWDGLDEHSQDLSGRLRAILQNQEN
PRMT1 inh – PRMT1 (human) inhibition, primary screen. Q99873. recombinant PRMT1, activity-based probe fluorescence polarization. inhibition, % at 2.79 µM. hit rate 1.3% among 370,000;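 active = inhibition above about 21% made by adding two undisclosed values, limit read from the data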
A3A deaminase – blocks human APOBEC3A ssDNA deamination; recombinant A3A, FAM/TAMRA ssDNA deamination fluorescence; AID 493011; hit rate 0.41% among 330,000; inhibition, % at 20 µM;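 active = at least 40% inhibition at 20 µM here, with at most 30% in a related deaminase screen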
Target sequence (P31941 whole entry, looked up): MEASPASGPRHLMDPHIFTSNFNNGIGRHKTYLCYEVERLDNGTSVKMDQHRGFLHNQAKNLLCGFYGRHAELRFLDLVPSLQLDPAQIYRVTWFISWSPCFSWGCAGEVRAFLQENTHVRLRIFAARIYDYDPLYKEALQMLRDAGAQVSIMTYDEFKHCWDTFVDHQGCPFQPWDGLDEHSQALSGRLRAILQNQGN
HCV NS3 hel inh – inhibitors of Hepatitis C virus NS3 helicase. NS3 helicase DNA unwinding, Cy5 molecular beacon fluorescence. inhibition, % at 10.9 µM. hit rate 0.56% among 290,000;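 active = inhibition above the mean of all tested compounds plus 3 SD, set per campaign, cut at about 35% in these data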
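Material: hepatitis C virus NS3 helicase domain fragment enzyme; measured by: Cy5 fluorescence, 0 and 60 min reads; control set: DMSO and thioflavine S; incubation: 60 min unwinding reaction at 25 °C after ATP addition; read-out basis: % inhibition from 60/0 min fluorescence ratio, DMSO 0%, thioflavine S 100%; repeats: singlicate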
Numbers stand for hits; i = inactive; nt = not tested or not shown; ! = not confirmed by another sample.

SMILES	ABHD5 PLIN5 PPI	HCV core dimer	APOBEC3G inh	PRMT1 inh	A3A deaminase	HCV NS3 hel inh
COCC(C)N1C(=O)Cc2c1nc(N)c1c(N)nc(N3CCN(c4ccccc4F)CC3)c(C#N)c21 (stereo not drawn)	i	i	i	i	i	i
Cc1noc(C)c1-c1ccc(C(=O)NCc2cccc(Cl)c2)c2occc12	i	nt	nt	i	nt	nt
NC(=O)C1CCN(c2nc(-c3ccc4c(c3)OCCCO4)cs2)CC1	nt	nt	nt	i	nt	nt
O=[N+]([O-])c1ccc(-c2c[nH]c(=S)[nH]2)cc1	i	53.2	i	i	i	i
O=[N+]([O-])c1ccc(S(=O)(=O)Nc2ccc(-c3ccccc3)cc2)cc1	i	nt	nt	i	nt	nt
COc1cc(OC)cc(-c2c(-c3cccs3)c3cc(Br)ccc3n2C)c1	i	nt	i	25	i	nt
COc1ccc(-c2cc(-c3n[nH]c(=S)n3-c3cc(OC)ccc3OC)[nH]n2)cc1	i	i	i	25	i	i
CCCn1c(N)c(C(=O)CSc2nnc(-c3cccs3)n2C2CC2)c(=O)[nH]c1=O	i	nt	i	i	i	nt
O=C(O)CCCN1C(=O)/C(=C\C(Cl)=C\c2ccccc2)SC1=S	i	nt	nt	i	nt	i
C1CCC(c2nn3c(-c4n[nH]c5c4CCC5)nnc3s2)CC1	i	51	i	i	i	i
Clc1ccc(-c2nnc3sc(-c4ccccn4)nn23)cc1	nt	nt	nt	nt	nt	i
COc1ccc(S(=O)(=O)N2CCN(C(=O)c3ccco3)CC2)c(C)c1C	i	i	i	i	i	i
CC(C)C(=O)N(c1ccc2oc(=O)sc2c1)S(=O)(=O)c1ccccc1	i	i	i	48	i	i
CCSc1nnc(NC(=O)C2Cc3ccccc3CN2S(=O)(=O)CC)s1 (stereo not drawn)	i	49.0	i	i	i	i
S=c1[nH]c2ccccc2n2cccc12	i	55.4	i	i	i	i
CC(C)c1ccc(-c2c(C#N)c(N)nc(SCC(=O)N3CCCCC3)c2C#N)cc1	i	47	i	i	i	i
CC(C)(C)c1ccc(-n2nc(C#N)c(Cl)cc2=O)cc1	31.9	nt	i	i	i	i
CCCS(=O)(=O)c1cn2cccc(N)c2c1S(=O)(=O)CCC	i	i	i	33	i	i
NC(=S)N=Nc1c(O)cc(O)c2[nH]c(=O)ccc12	29	nt	nt	70	nt	nt
O=C(Nc1ccc(F)cc1)c1nn(-c2ccccc2)c(=O)cc1Cl	i	nt	nt	i	nt	i
Cc1cccc(N(C)S(=O)(=O)c2ccc3c(c2)C(C)(C)C(=O)N3C)c1	i	54	i	i	i	i
Cc1ccc(S(=O)(=O)N2CCN(C(=O)C3CCCO3)CC2)cc1 (stereo not drawn)	i	i	i	i	i	i
COc1cc(C)ccc1S(=O)(=O)NC(=O)C1(C)CCN1C(=O)c1ccc(C(F)(F)F)nc1C (stereo not drawn)	i	nt	nt	i	nt	nt
CCOc1ccccc1NC(=O)/C=C/c1ccccc1[N+](=O)[O-]	i	i	i	i	i	i
Oc1ccc(C[C@H]2CN([C@@H](Cc3ccc(O)cc3)CN3CCC[C@@H]3CN3C(=S)NC[C@@H]3Cc3ccccc3)C(=S)N2CCc2ccccc2)cc1	27.1	nt	nt	i	nt	nt
SMILES	ABHD5 PLIN5 PPI	HCV core dimer	APOBEC3G inh	PRMT1 inh	A3A deaminase	HCV NS3 hel inh
Fc1ccc(-c2nc3c4ccccc4ccn3c2Cc2cccc(F)c2)cc1	nt	nt	nt	i	nt	nt
CC(=O)c1cc(O)c2ccccc2c1O	i	i	i	45	i	i
COC(=O)C1=C(C)N(Cc2ccco2)C(=O)/C1=C\c1ccc(N(C)C)cc1	i	i	i	i	i	i
CC1(C)CC(=O)C(CSC(=O)c2ccccc2)C(=O)C1	i	nt	nt	24	nt	nt
CCN(CC)S(=O)(=O)c1ccc(C(=O)NC(=S)N2CCCCC2C)cc1 (stereo not drawn)	i	nt	nt	i	nt	nt
O=C(Nc1c(Cl)cccc1Cl)C1CCN(C(=O)c2cccs2)CC1	i	i	i	i	i	i
CCN(CC)CCNc1c(C)cc(CO)c(Cl)c1C	i	nt	nt	i	nt	nt
CC(C)n1nc(C(=O)OCC(=O)NCCc2ccc(S(N)(=O)=O)cc2)c2ccccc2c1=O	i	nt	nt	i	nt	nt
Cc1cc(Br)c2nc3c(c(C(=O)O)c2c1)CCCCC3	i	72.2	nt	i	nt	i
Cc1ccc(-c2csc(=S)[nH]2)cc1	i	i	i	22.4	i	i
OCCOCCN1CCN(C2=Nc3ccccc3Sc3ccccc32)CC1	22.6!	i	i	i	i	i
CCS(=O)(=O)C1=NN2C(=N)/C(=C\c3ccc(OC(=O)c4ccco4)c(Br)c3)C(=O)N=C2S1	nt	i	i	nt	i	i
O=C(Cc1ccccc1)Nc1ccc(S(=O)(=O)N2CCOCC2)cc1	i	i	i	i	i	i
O=C(Oc1ccc(C(=S)N2CCOCC2)cc1Br)c1cc(Cl)ccc1Cl	i	i	i	i	i	i
COc1ccc(C2/C(=C(\O)c3ccc4c(c3)CC(C)O4)C(=O)C(=O)N2Cc2cccnc2)c(OC)c1 (stereo not drawn)	i	i	i	i	i	i
COc1ccc(NC(=O)/C(Cl)=C(/Cl)S(=O)(=O)Cc2ccc(C)cc2)cn1	63.8	nt	nt	nt	nt	i
COc1ccc(C2=Cc3ccccc3C(CC(=O)C3CC3)N2c2ccc(-c3cc(OC)c(OC)c(OC)c3)cc2)cc1 (stereo not drawn)	i	nt	nt	i	nt	nt
COc1ccc(N2CCN(C(=S)NC(C)c3ccccc3)CC2)cc1 (stereo not drawn)	i	i	i	i	i	i
COC(=O)C[C@@H]1OC[C@H](Cc2ccccc2)N1S(=O)(=O)c1ccc(C)cc1	i	nt	nt	i	nt	nt
O=C(Nc1nc2ccc(F)cc2s1)C1CCN(S(=O)(=O)c2cc([N+](=O)[O-])ccc2Cl)CC1	i	46.5	i	i	i	i
CCOc1ccc(-c2cc(C)n3nc(C(N)=O)cc3n2)cc1	i	50	i	i	i	i
COc1ccc(/C(O)=C2/C(=O)C(=O)N(Cc3ccco3)C2c2cccs2)cc1 (stereo not drawn)	i	i	i	24.2	i	i
Cn1nnc2sc3c(c2c1=O)CCCC3	i	i	i	22.4	i	i
COc1ccccc1/C=C\C=N\n1c(-c2ccc(Cl)cc2Cl)n[nH]c1=S	i	i	i	21.6	i	i
COc1ccc(NC(=O)c2cc3c(s2)CCC3)cc1S(=O)(=O)N1CCOCC1	i	94	i	i	i	i
O=C(COC(=O)Cc1ccc(S(=O)(=O)N2CCCCC2)s1)Nc1ccc2c(c1)OCO2	i	62.8	i	i	i	i
COc1ccccc1-n1c(=O)c(C#N)c(-c2ccc([N+](=O)[O-])cc2)c2cc(C(=O)c3cc(F)ccc3O)cnc21	i	49.3	i	i	i	i
CCCCS(=O)c1c(O)c2ccccc2[nH]c1=O (stereo not drawn)	i	i	i	22	i	i
CCc1ccc(C2C(C#N)=C(N)SC(N)=C2C#N)s1	i	53	i	nt	i	i
